UPR CHOP act – apoptotic UPR (CHOP) activation; 330,000 compounds, 0.34% hits; CHO-CHOP luciferase reporter, luminescence; percent of tunicamycin response over DMSO baseline; activation, % at 10 µM;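 active = at 10 µM dose, activation of 40% or more, normalized to positive control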;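 also: 100% = tunicamycin at 10 µg/mL and 0% = DMSO alone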
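Test system: CHO CHOP reporter cells. Input: 500 CHO-CHOP cells per well. Medium: F12 with 10% FBS. Technique: luciferase luminescence. Measure: percent activation relative to tunicamycin control. Dosing: 10 µM compound, 0.5% DMSO. Timing: 16-18 h cell attachment, then 6 h compound exposure, 37 °C.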
UPR XBP1 act – adaptive UPR (XBP1) activation; CHO-XBP1 luciferase reporter, IRE1-XBP1 UPR activation, luminescence; percent of tunicamycin response, DMSO as zero; AID 463104; 330,000 compounds, 0.33% hits; activation, % at 20 µM;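 active = versus positive control, 20 µM dose yields 30% or more activation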;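 also: 100% = tunicamycin at 10 µg/mL and 0% = DMSO only wells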
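Material: CHO cell line with stable XBP1 luciferase reporter; schedule: 16-18 h cell attachment at 37 °C, then 6 h compound exposure; signal: glow luminescence from Steady-Glo reagent; medium: serum-containing F12 medium, 10% FBS; benchmarks: tunicamycin 10 µg/mL and vehicle-only wells; read-out: percent activation relative to tunicamycin reference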
Mdm2-MdmX inh – inhibitors of human Mdm2/MdmX interaction. O15151+Q00987. SaOS-2 split-luciferase Mdm2/MdmX complementation, luminescence. inhibition, % at 8 µM. 330,000 compounds, 3% hits. AID 485346;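 active = inhibition of at least 50% at 8 µM in the primary screen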
Target sequence (O15151 whole entry, looked up): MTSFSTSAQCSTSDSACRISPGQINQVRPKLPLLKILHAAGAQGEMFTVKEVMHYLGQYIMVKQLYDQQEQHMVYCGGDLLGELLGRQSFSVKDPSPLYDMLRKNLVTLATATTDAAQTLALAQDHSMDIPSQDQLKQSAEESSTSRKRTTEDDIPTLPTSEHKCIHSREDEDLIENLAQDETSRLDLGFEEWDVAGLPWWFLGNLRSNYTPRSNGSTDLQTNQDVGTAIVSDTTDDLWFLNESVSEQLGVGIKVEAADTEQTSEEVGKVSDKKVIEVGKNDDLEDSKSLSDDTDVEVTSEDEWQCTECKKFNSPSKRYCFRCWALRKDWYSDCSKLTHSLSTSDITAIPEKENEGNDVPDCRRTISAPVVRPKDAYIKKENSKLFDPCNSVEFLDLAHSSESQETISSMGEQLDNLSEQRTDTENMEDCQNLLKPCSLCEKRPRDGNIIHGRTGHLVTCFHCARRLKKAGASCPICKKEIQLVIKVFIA
Target sequence (Q00987 whole entry, looked up): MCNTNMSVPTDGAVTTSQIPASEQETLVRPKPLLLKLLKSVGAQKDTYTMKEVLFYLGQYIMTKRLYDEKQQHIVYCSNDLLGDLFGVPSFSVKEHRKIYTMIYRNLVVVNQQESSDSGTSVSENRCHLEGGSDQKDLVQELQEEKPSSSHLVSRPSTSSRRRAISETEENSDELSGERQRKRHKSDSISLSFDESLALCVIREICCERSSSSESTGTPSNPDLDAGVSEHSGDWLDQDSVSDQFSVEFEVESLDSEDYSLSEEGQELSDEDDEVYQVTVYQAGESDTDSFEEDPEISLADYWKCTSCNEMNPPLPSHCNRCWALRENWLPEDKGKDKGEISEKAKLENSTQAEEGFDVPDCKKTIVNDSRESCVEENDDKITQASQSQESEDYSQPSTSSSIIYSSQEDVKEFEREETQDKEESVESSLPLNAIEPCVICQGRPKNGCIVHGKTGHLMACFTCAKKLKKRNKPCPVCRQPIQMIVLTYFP
T cruzi repl – blocks replication of Trypanosoma cruzi | inhibition, % (concentration not given with the values) | 300,000 compounds, 1.4% hits | T. cruzi beta-gal in NIH3T3, luminescence, 90 h;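 active = mean inhibition across valid replicates above about 55%, limit read from the data; inconclusive = mean below that limit but half or more replicates reach it; inactive = mean below it, under half of replicates reach it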;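 also: signal also drops with host cell toxicity which is not excluded here; 0% = plate median of DMSO wells and 100% = zero luminescence signal; higher percent means less beta-gal luminescence so fewer parasites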
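System – NIH/3T3 host cells with β-galactosidase reporter T. cruzi · Doses – single 50 nL compound addition per well in DMSO · Reagent – 5000 T. cruzi trypomastigotes/well · Medium – Low-serum DMEM with 2% FBS · Timing – ≥90 h infection period, 3 h prior cell attachment · Evaluation – parasite load inhibition, % · Technique – GalScreen luminescence, 60 min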
Beta apoptosis – blocks beta cell apoptosis; INS-1E cytokine-induced death, ATP luminescence, 48 h; percent of positive-control rescue, neutral wells zero; protection from apoptosis, % (no concentration beside the values); 300,000 compounds, 0.8% hits;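 active = Every replicate reaches about 75%, or at least half do and their mean reaches it too, limit read from the data; inconclusive = At least half of replicates reach the limit but their mean does not; inactive = Under half of replicates reach the limit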;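 also: 0% = cytokine-treated negative control wells and 100% = positive control rescue; higher means more ATP so stronger rescue from cytokine killing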
CSC inhib – cancer stem cell inhibition | cancer stem cell-like cells viability, luminescence | inhibition, % at 7.5 µM | 300,000 compounds, 1.1% hits; in the data active = inhibition above about 75%; inconclusive = no clear call, values can overlap the other calls; tested in HMLE shEcad cells
Mdm2-MdmX conf – human Mdm2/MdmX binding inhibition, confirmed; shares compounds with Mdm2-MdmX inh; luminescent assay; inhibition, % at 8 µM; 10,000 compounds, 55% hits; in the data active = inhibition above about 40%
FLuc counter – full-length luciferase inhibition in Mdm2/MdmX counter-screen | shares compounds with Mdm2-MdmX inh | SaOS-2 full-length luciferase counterscreen, luminescence | inhibition, % at 8 µM | 6,200 compounds, 77% hits;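 active = mean inhibition at 8 µM reaching about 37%, which flags the compound as non-specific, limit read from the data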;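 also: p53-null SaOS-2 cells with luciferase driven by a doxycycline-inducible promoter; compound on cells about two nights before reading with doxycycline added after day one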
Active calls of the source: *; ? = inconclusive; / = no result given. Sampled rows, rich in hits. Any-hit rate of the full collection: about 5%.

SMILES | UPR CHOP act | UPR XBP1 act | Mdm2-MdmX inh | T cruzi repl | Beta apoptosis | CSC inhib | Mdm2-MdmX conf | FLuc counter
O=C1c2ccccc2NC(c2ccc(Cl)cc2Cl)N1O (stereo not drawn) | -2 | -5 | 65* | -23 | 3 | / | 46* | 31
CCN1CCN(Cc2ccc(NC(=O)c3ccc(C)c(NC(=O)c4nccn4C)c3)cc2C(F)(F)F)CC1 | -1 | -2 | 21 | 11 | -4 | 4 | / | /
O=C(c1cccc(S(=O)(=O)NCc2ccccc2)c1)N1CCN(c2cccc(C(F)(F)F)c2)CC1 | 3 | -2 | 62* | 45 | 7 | 41 | 70* | 55*
CC(=O)c1ccc(Nc2c3c(nc4ccccc24)CCCC3)cc1 | -2 | -2 | 45 | -1 | 13 | 64 | / | /
Cn1ccc(NC(=O)Nc2cccc([N+](=O)[O-])c2)n1 | 0 | 1 | 5 | 9 | -2 | -7 | / | /
COc1cccc(/C=C2\SC(=S)N(CCC(=O)Nc3ccc(O)cc3)C2=O)c1 | 6 | -1 | 21 | 12 | / | 15 | / | /
O=C(/C=C/c1ccc(F)cc1)c1cc(Br)ccc1O | 2 | 6 | -18 | 0 | 2 | ? | / | /
O=c1cc(-c2ccccc2)[nH]c2ccc(F)cc12 | / | / | / | -3 | 19 | -1 | / | /
Cc1ccc(OCCN2C(=O)C(=O)c3cc(C)ccc32)cc1 | 2 | 18 | 62* | 33 | 15 | ? | 61* | 79*
CC(=O)c1ccc(NS(=O)(=O)c2ccc(C)cc2)cc1 | 0 | -2 | 2 | 2 | -1 | -13 | / | /
C/C(=N\NC(=S)NC(C)C)c1ccccc1 | 2 | 3 | 2 | -2 | 5 | -5 | / | /
Cc1ccc2nc(C(F)(F)F)c(C#N)c(N)c2c1 | -2 | -3 | 85* | 19 | -34 | 23 | 67* | 26
CC1=C(C(=O)OCc2ccc3c(c2)OCO3)C(c2ccccc2)NC(=O)N1 (stereo not drawn) | -2 | -2 | 87* | -21 | -15 | 42 | 91* | 52*
CCOC(=O)N1CCN(C(=O)c2ccc3c(=O)n(-c4ccc(OC)cc4)c(=S)[nH]c3c2)CC1 | 2 | 2 | 69* | -2 | 1 | -4 | 12 | /
Cc1cc(/C=N/NC(=O)c2cccc([N+](=O)[O-])c2)c(C)n1-c1ccc(Cl)cc1Cl | -1 | 4 | 50* | 3 | 1 | 10 | 35 | /
c1ccc(CN2CCC(Nc3nc(-c4ccccc4)nc4ccccc34)CC2)cc1 | 1 | -2 | 83* | 26 | 35 | 139* | 39 | 85*
C=CCC[C@@H](Cc1ccc(F)cc1)C(=O)OC[C@H](Cc1c[nH]c2ccccc12)NC(=O)[C@@H](CC=C)CC(=O)N[C@H](CO)Cc1ccccc1 | 15 | 1 | 44 | / | -2 | 5 | / | /
O=C(Cn1ncc(Cl)c(Cl)c1=O)NC1CCS(=O)(=O)C1 (stereo not drawn) | 0 | -2 | 13 | 2 | -13 | -6 | / | /
O=C(NCc1ccccc1)c1ccc2nc(N3CCOCC3)sc2c1 | 4 | 3 | -17 | -12 | -3 | -10 | / | /
CSc1ccccc1C(=O)Nc1ccccc1C(=O)NC(C)C | -2 | -1 | -5 | -5 | 3 | 5 | / | /
CCN1C(=O)/C(=C/c2nc3ccccc3c(=O)n2-c2ccc(C)cc2)c2ccccc21 | 17 | 5 | 83* | 74* | -3 | 33 | 62* | 86*
O=C(Nc1ccccc1N1CCCCC1)c1ccc(-c2cc(Cl)ccc2Cl)o1 | -1 | 5 | 50* | 12 | 3 | 12 | -14 | /
CC(C)CC(NC(N)=O)C(=O)NCc1ccccc1Cl (stereo not drawn) | 1 | -1 | -26 | 5 | -3 | -13 | / | /
COC(=O)c1cn(Cc2cc(OC)ccc2OC)cc(F)c1=O | 0 | -5 | 6 | -8 | -1 | -12 | / | /
CC1CCCN(c2ccc(C(=O)Nc3nnc(C4CC4)s3)cc2[N+](=O)[O-])C1 (stereo not drawn) | 2 | -2 | -8 | 24 | 3 | 27 | / | /
SMILES | UPR CHOP act | UPR XBP1 act | Mdm2-MdmX inh | T cruzi repl | Beta apoptosis | CSC inhib | Mdm2-MdmX conf | FLuc counter
O=C(Nc1cccnc1Cl)c1cc(-c2ccc(O)cc2)on1 | 5 | 6 | -19 | -16 | / | -5 | / | /
CCc1cc(C(=O)Nc2nc(-c3ccccn3)cs2)sc1C | 1 | 1 | 52* | / | 60 | 20 | 56* | 51*
O=C(Nc1ccc2c(c1)CCC2)c1cnn2c1NC(c1ccco1)CC2C(F)(F)F (stereo not drawn) | 2 | -1 | 88* | / | 10 | -2 | 54* | 79*
CC(C)(C)c1ccc(C(=O)N2CCCC2c2cccs2)cc1 (stereo not drawn) | 2 | -4 | -2 | 6 | -5 | 4 | / | /
COc1ccc(-c2cc(C(=O)NNC3=NCCC3)c3c(C)nn(-c4ccccc4)c3n2)cc1 | 0 | 7 | 69* | 1 | 41 | / | 56* | 34
COc1cccc(/C=C2\SC(=O)N(CCC(=O)NCCCn3ccnc3)C2=O)c1 | 2 | 2 | -18 | -2 | 33 | 15 | / | /
CCOc1ccccc1N1CCN(C(=O)c2cc(-c3cc(OC)ccc3OC)nc3ccccc23)CC1 | 4 | -3 | 73* | 30 | 8 | 19 | 46* | 62*
COc1ccc(OC)c(NC(=O)C(=O)NNC(=O)c2cccs2)c1 | -2 | -1 | 23 | 2 | -2 | -7 | / | /
Cc1cc(C)cc(NS(=O)(=O)c2ccc(-c3cnc(C4CC4)o3)cc2)c1 | -1 | 8 | 75* | 13 | / | / | 68* | 69*
Cc1ccc(S(=O)(=O)Nc2nc3ccccc3nc2Nc2cccc(S(=O)(=O)N3CCCC3)c2)cc1 | 2 | 0 | 53* | -8 | 31 | 114* | 51* | 93*
CCOC(=O)C1=C(c2ccccc2)N=c2s/c(=C\c3cccc(O)c3)c(=O)n2C1c1cccs1 (stereo not drawn) | 5 | 6 | 78* | 22 | 20 | 99* | 29 | /
O=C(NC1CCCC1)C(c1ccncc1)N(CCCN1CCOCC1)C(=O)c1ccc(-c2ccccc2)[nH]1 (stereo not drawn) | 1 | -5 | 9 | 35 | 3 | -2 | / | /
Cc1[nH]ccc(=O)c1OC1OC(CO)C(O)C(O)C1O (stereo not drawn) | 0 | -2 | 25 | 12 | -5 | 5 | / | /
CCO/C=C/C(O)(CNC(=O)c1ccc(C(C)(C)C)cc1)C(F)(F)F (stereo not drawn) | -1 | -2 | 34 | 5 | 13 | 9 | / | /
O=C(NC1CCCC1)C(c1ccco1)N(Cc1ccccc1)C(=O)c1csnn1 (stereo not drawn) | 2 | 2 | 8 | -2 | -24 | -1 | / | /
Cc1cccc(N2CCN(C(=O)c3ccc(CS(=O)(=O)c4ccccc4C)o3)CC2C)c1 (stereo not drawn) | 4 | 20 | 65* | 16 | 21 | -10 | 52* | 82*
CCOC(=O)N1CCN(C(=O)CNC(=O)c2ccc(Br)o2)CC1 | 2 | -8 | -10 | 0 | 1 | -1 | / | /
CN1C(=O)/C(=C/c2cn(CC(=O)N3CCCCC3)c3ccccc23)c2ccccc21 | -4 | -1 | 52* | 18 | 0 | -2 | 32 | /

Screens (PubChem BioAssay)
